From ChEMBL document CHEMBL4400518, “Synthesis, antimicrobial and cytotoxic activities, and molecular docking studies of N-arylsulfonylindoles containing an aminoguanidine, a semicarbazide, and a thiosemicarbazide moiety” (Eur J Med Chem, 2019)
Converted amounts (≈) assume the structure as drawn.

Assays:
[1] = Selectivity index, ratio of IC50 for HEK293T cells to MIC for Staphylococcus aureus CMCC(B) 26003; format: toxicity; conditions: human, read-out: Selectivity Index
[2] = system: Escherichia coli; assay: Antibacterial activity against Escherichia coli CMCC 44568 assessed as ratio of MIC after and before 16 passages at sub-MIC; format: functional
In short: (§1)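 Resistance by serial passage. After an initial broth-dilution MIC, bacteria grown at MIC/2 were transferred to a fresh MIC assay every 22 h incubation, repeatedly. Norfloxacin was the comparator antibiotic. MIC was tracked against passage day.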

[3] = system: Pseudomonas aeruginosa; assay: Antibacterial activity against multidrug-resistant Pseudomonas aeruginosa ATCC BAA-2111 measured after 24 hrs by ELISA; format: functional; conditions: ATCC BAA-2111, 24 h
In short: (§2)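 Broth serial dilution MIC. Mid-log bacteria in Mueller-Hinton or Tryptone Soya broth, diluted 1000-fold and inoculated at 10^5 CFU/mL. Compounds from DMSO stock, final DMSO ≤0.05%. Incubated 24 h at 37 °C; growth read as absorbance at 630 nm. MIC is the lowest concentration giving complete growth inhibition. Three independent experiments.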

[4] = system: Staphylococcus aureus; assay: Antibacterial activity against methicillin-resistant Staphylococcus aureus ATCC 33591 measured after 24 hrs by ELISA; format: functional; conditions: ATCC 33591, 24 h; in short: as §2
[5] = Selectivity index, ratio of IC50 for HEK293T cells to MIC for Bacillus subtilis CMCC 63501; format: toxicity; conditions: human, read-out: Selectivity Index
[6] = system: HEK-293T; assay: Cytotoxicity against HEK293T cells measured after 48 hrs by CCK8 assay; format: cell-based; conditions: Homo sapiens
In short: (§3)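 Cells kept in DMEM with 10% FBS and penicillin-streptomycin at 37 °C, 5% CO2. About 1×10^4 cells per well attached for 24 h, then exposed for 48 h to 0.3, 1, 3, 10, 30 and 100 µmol/L of compound, in triplicate wells. CCK-8 added for 3 h, OD read at 450 nm. IC50 is the concentration inhibiting growth by 50%.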

[7] = system: Bacillus subtilis; assay: Antibacterial activity against Bacillus subtilis CMCC 63501 measured after 24 hrs by ELISA; format: functional; conditions: CMCC 63501, 24 h
In short: (§4)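 Broth microdilution MIC. Mid-log bacteria in MHB or TSB diluted 1000-fold, inoculated at 10^5 CFU/mL. Compounds added from DMSO stocks; final DMSO at most 0.05%. Incubation 24 h at 37 °C. Growth read as absorbance at 630 nm. MIC taken as the lowest concentration giving complete growth inhibition. Three independent experiments.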

[8] = system: Staphylococcus aureus; assay: Antibacterial activity against Staphylococcus aureus CMCC(B) 26003 measured after 24 hrs by ELISA; format: functional; conditions: CMCC(B) 26003, 24 h; in short: as §4
[9] = Selectivity index, ratio of IC50 for HEK293T cells to MIC for Escherichia coli CMCC 44568; format: toxicity; conditions: human, read-out: Selectivity Index
[10] = Selectivity index, ratio of IC50 for HEK293T cells to MIC for Streptococcus pyogenes CMCC 32067; format: toxicity; conditions: human, read-out: Selectivity Index
[11] = Selectivity index, ratio of IC50 for HEK293T cells to MIC for Streptococcus pneumoniae CMCC 31968; format: toxicity; conditions: human, read-out: Selectivity Index
[12] = Selectivity index, ratio of IC50 for HEK293T cells to MIC for multidrug-resistant Pseudomonas aeruginosa ATCC BAA-2111; format: toxicity; conditions: human, read-out: Selectivity Index
[13] = system: Enterococcus faecalis; assay: Antibacterial activity against Enterococcus faecalis CMCC 29212 measured after 24 hrs by ELISA; format: functional; conditions: CMCC 29212, 24 h; in short: as §4
[14] = Selectivity index, ratio of IC50 for HEK293T cells to MIC for Staphylococcus aureus CMCC 25923; format: toxicity; conditions: human, read-out: Selectivity Index
[15] = Selectivity index, ratio of IC50 for HEK293T cells to MIC for Pseudomonas aeruginosa CMCC 27853; format: toxicity; conditions: human, read-out: Selectivity Index
[16] = system: Pseudomonas aeruginosa; assay: Antibacterial activity against Pseudomonas aeruginosa CMCC 10104 measured after 24 hrs by ELISA; format: functional; conditions: CMCC 10104, 24 h; in short: as §4
[17] = Selectivity index, ratio of IC50 for HEK293T cells to MIC for methicillin-resistant Staphylococcus aureus ATCC 43300; format: toxicity; conditions: human, read-out: Selectivity Index
[18] = system: SGC-7901; assay: Cytotoxicity against human SGC7901 cells measured after 48 hrs by CCK8 assay; format: functional, cell-based; conditions: SGC-7901, 48 h; in short: as §3
[19] = Selectivity index, ratio of IC50 for HEK293T cells to MIC for multidrug-resistant Escherichia coli ATCC BAA-196; format: toxicity; conditions: human, read-out: Selectivity Index
[20] = system: Streptococcus pyogenes; assay: Antibacterial activity against Streptococcus pyogenes CMCC 32067 measured after 24 hrs by ELISA; format: functional; conditions: CMCC 32067, 24 h; in short: as §4
[21] = Selectivity index, ratio of IC50 for HEK293T cells to MIC for Pseudomonas aeruginosa CMCC 10104; format: toxicity; conditions: human, read-out: Selectivity Index
[22] = system: Streptococcus pneumoniae; assay: Antibacterial activity against Streptococcus pneumoniae CMCC 31968 measured after 24 hrs by ELISA; format: functional; conditions: CMCC 31968, 24 h
[23] = system: Staphylococcus aureus; assay: Antibacterial activity against Staphylococcus aureus CMCC 25923 measured after 24 hrs by ELISA; format: functional; conditions: CMCC 25923, 24 h; in short: as §4
[24] = Cytotoxicity against human A590 cells measured after 48 hrs by CCK8 assay; format: functional, cell-based; in short: as §3
[25] = system: Staphylococcus aureus; assay: Antibacterial activity against methicillin-resistant Staphylococcus aureus ATCC 43300 measured after 24 hrs by ELISA; format: functional; conditions: ATCC 43300, 24 h; in short: as §2
[26] = Selectivity index, ratio of IC50 for HEK293T cells to MIC for Escherichia coli CMCC 25922; format: toxicity; conditions: human, read-out: Selectivity Index
[27] = Selectivity index, ratio of IC50 for HEK293T cells to MIC for Enterococcus faecalis CMCC 29212; format: toxicity; conditions: human, read-out: Selectivity Index
[28] = system: Staphylococcus aureus; assay: Antibacterial activity against Staphylococcus aureus CMCC 25923 assessed as ratio of MIC after and before 16 passages at sub-MIC; format: functional; in short: as §1
[29] = Selectivity index, ratio of IC50 for HEK293T cells to MIC for methicillin-resistant Staphylococcus aureus ATCC 33591; format: toxicity; conditions: human, read-out: Selectivity Index
[30] = system: Escherichia coli; assay: Antibacterial activity against Escherichia coli CMCC 44568 measured after 24 hrs by ELISA; format: functional; conditions: CMCC 44568, 24 h; in short: as §4
[31] = system: Escherichia coli; assay: Antibacterial activity against Escherichia coli CMCC 25922 measured after 24 hrs by ELISA; format: functional; conditions: CMCC 25922, 24 h; in short: as §4
[32] = system: Escherichia coli; assay: Antibacterial activity against multidrug-resistant Escherichia coli ATCC BAA-196 measured after 24 hrs by ELISA; format: functional; conditions: ATCC BAA-196, 24 h; in short: as §2
[33] = system: Pseudomonas aeruginosa; assay: Antibacterial activity against Pseudomonas aeruginosa CMCC 27853 measured after 24 hrs by ELISA; format: functional; conditions: CMCC 27853, 24 h; in short: as §4

Q: Which results are given for `C/C(=N/NC(=N)N)c1cn(S(=O)(=O)c2ccc(C)cc2)c2ccc(Br)cc12`?
A: selectivity ratio [1]: 12.6; Ratio [2]: 0; MIC [3]: > 71.6 µM; MIC [4]: 2.24 µM (≈ 1 µg/mL); selectivity ratio [5]: 12.6; IC50 [6]: 56.4 µM; MIC [7]: 4.47 µM (≈ 2 µg/mL); MIC [8]: 4.47 µM (≈ 2 µg/mL); selectivity ratio [9]: 50.4; selectivity ratio [10]: 0.2; selectivity ratio [11]: 25.2; selectivity ratio [12]: < 0.79; MIC [13]: 8.94 µM (≈ 4.01 µg/mL); selectivity ratio [14]: 25.2; selectivity ratio [15]: < 0.2; MIC [16]: > 286 µM; selectivity ratio [17]: 50.4; IC50 [18]: 1.51 µM; selectivity ratio [19]: 101; MIC [20]: 286 µM (≈ 128 µg/mL); selectivity ratio [21]: < 0.2; MIC [22]: 2.24 µM (≈ 1 µg/mL); MIC [23]: 2.24 µM (≈ 1 µg/mL); IC50 [24]: 4.44 µM; MIC [25]: 1.12 µM (≈ 0.502 µg/mL); selectivity ratio [26]: 0.2; selectivity ratio [27]: 6.31; Ratio [28]: 0; selectivity ratio [29]: 25.2; MIC [30]: 1.12 µM (≈ 0.502 µg/mL); MIC [31]: 286 µM (≈ 128 µg/mL); MIC [32]: 0.56 µM (≈ 0.251 µg/mL); MIC [33]: > 286 µM

Q: For `CCn1cc(C(=O)O)c(=O)c2cc(F)c(N3CCNCC3)cc21` [NORFLOXACIN], which Ratio [2] is on record?
A: 16

Q: What about the MIC [3] of the same molecule?
A: 3.13 µM (≈ 1 µg/mL)

Q: What about the MIC [4] of the same molecule?
A: 0.78 µM (≈ 0.249 µg/mL)

Q: And the MIC [7]?
A: 6.27 µM (≈ 2 µg/mL)

Q: What about the MIC [8] of the same molecule?
A: 0.39 µM (≈ 0.125 µg/mL)

Q: And the MIC [13]?
A: 3.13 µM (≈ 1 µg/mL)

Q: What about the MIC [16] of the same molecule?
A: 12.5 µM (≈ 4 µg/mL)

Q: And the MIC [20]?
A: > 401 µM

Q: What about the MIC [22] of the same molecule?
A: > 401 µM

Q: What about the MIC [23] of the same molecule?
A: 0.39 µM (≈ 0.125 µg/mL)

Q: And the MIC [25]?
A: 1.57 µM (≈ 0.501 µg/mL)

Q: And the Ratio [28]?
A: 32

Q: What about the MIC [30] of the same molecule?
A: 0.39 µM (≈ 0.125 µg/mL)

Q: And the MIC [31]?
A: 0.39 µM (≈ 0.125 µg/mL)

Q: What about the MIC [32] of the same molecule?
A: 1.57 µM (≈ 0.501 µg/mL)

Q: And the MIC [33]?
A: 6.27 µM (≈ 2 µg/mL)
